Data taken from PubChem BioAssay AID504331 (Broad Institute, 2011).
Several values for one entry are separate records, joined by “and”; a condition that tells them apart may be missing. Equal entries are not always repeated. Activity calls are given as the source filed them.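 How the source made its calls: active means compounds that lower cell viability with a fitted AC50 at most ten times their top valid dose; inconclusive means flat fit showing 30 to 70 percent loss, or poor fit; inactive means the rest.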

Test system: not listed separately
Assay: U2OS reporter cell viability with added iron – iron-supplemented medium, dry powder, cytotoxicity control for HIF pathway activator project, dose response (AID 504331)
Settings: U2OS HRE-luc cells viability, CellTiter-Glo luminescence; at 38 µM (top of the series)
Procedure, shortened: (§1)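 Material: U2OS HRE-luciferase reporter cells / Quantity: 6,000 cells per well / Compound: 8 concentrations, 3-fold dilution steps / Incubation: cells plated 24 h before dosing, 24 h compound exposure at 37 °C / Measured by: viability luminescence, CellTiter-Glo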
For `O=C(Nc1ncc(-c2ccccc2)o1)c1cc(-c2ccccc2)on1`, the activity change, negative = cytotoxicity was 1.13% (inactive). In the case of `c1ccc(-c2nnc(-c3ccccn3)nc2NCC2CCOCC2)cc1`, the activity change, negative = cytotoxicity was 5.99% (inactive). With `N#CC1(c2ccccc2)CCN(Cc2ccc(O)c3ncccc23)CC1` the activity change, negative = cytotoxicity was 10.7% (inactive). With `O=C(NCCCCO)c1cc(-c2ccccc2)on1` the activity change, negative = cytotoxicity was 1.09% (inactive). With `O=C(NCC1CC1)c1cc(-c2ccccc2)on1` the activity change, negative = cytotoxicity was 20.9% (inactive). In the case of `O=C(NC1Cc2ccccc2C1)c1cc(-c2ccccc2)on1`, the activity change, negative = cytotoxicity was -12.2% (inactive). With `CCCCNC(=O)c1cc(-c2ccccc2)on1` the activity change, negative = cytotoxicity was 5.24% (inactive). With `Cc1ccc(NC(=O)c2cc(-c3ccccc3)on2)cn1` the activity change, negative = cytotoxicity was -4.1% (inactive). With `O=C(NCCN1CCOCC1)c1cc(-c2ccccc2)on1` the activity change, negative = cytotoxicity was 12.9% (inactive). For `c1ccc(-c2nnc(-c3ccccn3)nc2NCC2CC2)cc1`, the activity change, negative = cytotoxicity was 4.24% (inactive). For `O=C(NCCN1CCCCC1)c1cc(-c2ccccc2)on1`, the activity change, negative = cytotoxicity was 14% (inactive). With `Cc1cccc(CNC(=O)c2cc(-c3ccccc3)on2)c1` the activity change, negative = cytotoxicity was -4.42% (inactive). With `c1ccc(-c2nnc(-c3ccccn3)nc2NCc2cccnc2)cc1` the activity change, negative = cytotoxicity was 17% (inactive). With `CN1CCN(C(=O)c2cc(-c3ccccc3)on2)CC1` the activity change, negative = cytotoxicity was 2.12% (inactive). With `O=C(NCC1CCCCC1)c1cc(-c2ccccc2)on1` the activity change, negative = cytotoxicity was -8.74% (inactive). In the case of `c1ccc(-c2nnc(-c3ccccn3)nc2N2CCN(c3ccncc3)CC2)cc1`, the activity change, negative = cytotoxicity was 7.73% (inactive). With `CN(C)CCNC(=O)c1cc(-c2ccccc2)on1` the activity change, negative = cytotoxicity was 11% (inactive). In the case of `c1ccc(-c2nnc(-c3ccccn3)nc2N2CCC(C3CCCCC3)C2)cc1` (centres undefined), the activity change, negative = cytotoxicity was 0.423% (inactive). For `c1ccc(-c2cccc(CNc3nc(-c4ccccn4)nnc3-c3ccccc3)c2)cc1`, the activity change, negative = cytotoxicity was -2.48% (inactive). With `c1ccc(-c2nnc(-c3ccccn3)nc2NCCc2ccccn2)cc1` the activity change, negative = cytotoxicity was -1.62% (inactive). With `O=C(c1cc(-c2ccccc2)on1)N1CCC(N2CCCC2)CC1` the activity change, negative = cytotoxicity was -1.03% (inactive). In the case of `c1ccc(-c2nnc(-c3ccccn3)nc2N2CCC(N3CCOCC3)CC2)cc1`, the activity change, negative = cytotoxicity was 5.36% (inactive). In the case of `c1ccc(-c2nnc(Nc3nc(-c4ccccn4)nnc3-c3ccccc3)s2)cc1`, the activity change, negative = cytotoxicity was 5.32% (inactive). In the case of `CC(C)(C)OC(=O)N1CCN(Cc2ccc(O)c3ncccc23)CC1`, the activity change, negative = cytotoxicity was 8.63% (inactive). With `O=C(Nc1nc(-c2ccccc2)cs1)c1cc(-c2ccccc2)on1` the activity change, negative = cytotoxicity was 8.59% (inactive). With `Cn1c(-c2ccccc2)cnc1NC(=O)c1cc(-c2ccccc2)on1` the activity change, negative = cytotoxicity was -7.51% (inactive). With `CN(C)c1nc(-c2ccccn2)nnc1-c1ccccc1` the activity change, negative = cytotoxicity was 13.9% (inactive). In the case of `OCCCNc1nc(-c2ccccn2)nnc1-c1ccccc1`, the activity change, negative = cytotoxicity was 12.8% (inactive). With `O=C(c1cc(-c2ccccc2)on1)N1CCC(CO)CC1` the activity change, negative = cytotoxicity was 7.47% (inactive). With `O=C(Nc1cnc2ccccc2c1)c1cc(-c2ccccc2)on1` the activity change, negative = cytotoxicity was -0.953% (inactive). With `O=C(NCCCO)c1cc(-c2ccccc2)on1` the activity change, negative = cytotoxicity was -4.34% (inactive). For `c1ccc(CNc2nc(-c3ccccn3)nnc2-c2ccccc2)cc1`, the activity change, negative = cytotoxicity was 0.83% (inactive). In the case of `O=C(NCCCn1ccnc1)c1cc(-c2ccccc2)on1`, the activity change, negative = cytotoxicity was -7.58% (inactive). In the case of `O=C(c1cc(-c2ccccc2)on1)N1CCC(N2CCOCC2)CC1`, the activity change, negative = cytotoxicity was 5.61% (inactive). For `CC(C)(C)CCNc1nc(-c2ccccn2)nnc1-c1ccccc1`, the activity change, negative = cytotoxicity was -21.1% (inactive). In the case of `CC(C)(C)CCNC(=O)c1cc(-c2ccccc2)on1`, the activity change, negative = cytotoxicity was -4% (inactive). In the case of `Cc1ccccc1CNC(=O)c1cc(-c2ccccc2)on1`, the activity change, negative = cytotoxicity was 4.84% (inactive). For `O=C(Nc1nc2ccccc2s1)c1cc(-c2ccccc2)on1`, the activity change, negative = cytotoxicity was 11.3% (inactive). In the case of `O=C(Nc1ncc2ccccc2n1)c1cc(-c2ccccc2)on1`, the activity change, negative = cytotoxicity was -12.2% (inactive). In the case of `Cn1c(NC(=O)c2cc(-c3ccccc3)on2)nc2ccccc21`, the activity change, negative = cytotoxicity was 15.8% (inactive). For `CN1CCN(c2nc(-c3ccccn3)nnc2-c2ccccc2)CC1`, the activity change, negative = cytotoxicity was -22.1% (inactive). For `O=C(Nc1cn2ccccc2n1)c1cc(-c2ccccc2)on1`, the activity change, negative = cytotoxicity was 15.5% (inactive). For `Cc1cccc(CNc2nc(-c3ccccn3)nnc2-c2ccccc2)c1`, the activity change, negative = cytotoxicity was -8.02% (inactive). In the case of `Cc1cccc(NC(=O)c2cc(-c3ccccc3)on2)n1`, the activity change, negative = cytotoxicity was -3.67% (inactive). For `Oc1ccc(CN2CCC(Cc3ccccc3)CC2)c2cccnc12`, the activity change, negative = cytotoxicity was -1.73% (inactive). With `c1ccc(-c2nnc(-c3ccccn3)nc2NCCCN2CCOCC2)cc1` the activity change, negative = cytotoxicity was 9.59% (inactive). In the case of `O=C(NCc1ccccc1)c1cc(-c2ccccc2)on1`, the activity change, negative = cytotoxicity was 6.28% (inactive). With `Cc1ccccc1CNc1nc(-c2ccccn2)nnc1-c1ccccc1` the activity change, negative = cytotoxicity was -20% (inactive). For `O=C(c1cc(-c2ccccc2)on1)N1CCc2cccnc21`, the activity change, negative = cytotoxicity was -7.82% (inactive). In the case of `c1ccc(-c2nnc(-c3ccccn3)nc2NCCN2CCOCC2)cc1`, the activity change, negative = cytotoxicity was -5.86% (inactive). With `Cc1ccc(CNC(=O)c2cc(-c3ccccc3)on2)cc1` the activity change, negative = cytotoxicity was -12.1% (inactive). For `O=C(NCCCN1CCOCC1)c1cc(-c2ccccc2)on1`, the activity change, negative = cytotoxicity was 11% (inactive). With `O=C(Nc1ccc2ccccc2n1)c1cc(-c2ccccc2)on1` the activity change, negative = cytotoxicity was 13% (inactive). With `C=CCNc1nc(-c2ccccn2)nnc1-c1ccccc1` the activity change, negative = cytotoxicity was 6.06% (inactive). For `O=C(Nc1nnc(-c2ccccc2)s1)c1cc(-c2ccccc2)on1`, the activity change, negative = cytotoxicity was 13.2% (inactive).

Test system: U2OS HRE-luc cells viability, CellTiter-Glo luminescence
Assay: as above
Settings: not given
Procedure, shortened: as §1
Work on `C[C@@H](Nc1nc(-c2ccccn2)nnc1-c1ccccc1)C1CCCCC1` yielded an AC50 of 32 µM. For `Oc1ccc(CN2CCc3ccccc3C2)c2cccnc12`, the AC50 was 23.3 µM and 24.6 µM. `Oc1ccc(CNC2CCc3ccccc32)c2cccnc12` (centres undefined) gave an AC50 of 35.7 µM. Compound `CC1CN(Cc2ccc(O)c3ncccc23)CC(C)O1` (centres undefined) has an AC50 of 15.6 µM. In the case of `c1ccc(-c2nnc(-c3ccccn3)nc2NCc2ccccn2)cc1`, the AC50 was > 38 µM (inactive). Work on `Oc1ccc(CNC2Cc3ccccc3C2)c2cccnc12` yielded an AC50 of 22.5 µM. Work on `OCC1CCN(Cc2ccc(O)c3ncccc23)CC1` yielded an AC50 of 2.54 µM. `Oc1ccc(CN2CCC3CCCCC3C2)c2cccnc12` (centres undefined) showed an AC50 of 22.5 µM. With `c1ccc(-c2csc(Nc3nc(-c4ccccn4)nnc3-c3ccccc3)n2)cc1` the AC50 was > 38 µM (inactive). In the case of `Cn1c(-c2ccccc2)cnc1Nc1nc(-c2ccccn2)nnc1-c1ccccc1`, the AC50 was > 38 µM (inactive). With `c1ccc(-c2nnc(-c3ccccn3)nc2N2CCC(c3ccccc3)C2)cc1` (centres undefined) the AC50 was 13.6 µM. In the case of `O=C(c1cc(-c2ccccc2)on1)N1CCN(c2ccncc2)CC1`, the AC50 was > 38 µM (inactive). With `COc1ccccc1N1CCN(Cc2ccc(O)c3ncccc23)CC1` the AC50 was 33.2 µM. With `O=C(NC1CCc2ccccc2C1)c1cc(-c2ccccc2)on1` (centres undefined) the AC50 was > 38 µM (inactive).
